High-throughput results: PubChem, several laboratories
Compounds with a hit are over-represented: about 1.3% of the library has one in this group of screens.
proCasp7 act = activates human procaspase-7, counter-screen for procaspase-3 activators; P55210; recombinant procaspase-7, Ac-DEVD-pNA absorbance 405 nm; D23A/D198A/D206A triple mutant, cannot self-cleave; scale: DMSO 0, 5 µM enzyme 100; activation, % at 8.5 µM; actives 0.093% (n = 330,000); AID 463210;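 active = percent activation above the screen-wide mean plus 3 SD, cut at about 25% in these data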
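Detection: p-Nitroaniline absorbance at 405 nm, read at 0 and 120 min; system: Uncleavable procaspase-7 mutant enzyme; evaluation: % activation from two-timepoint absorbance difference, scaled to controls; times: 1 h enzyme–compound preincubation and 2 h substrate reaction, both 25 °C; buffer or medium: Zinc-free HEPES pH 7.4 with 300 mM NaCl, 0.01% Triton X-100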
VLA-4 inh = inhibition in a human VLA-4 binding assay | VLA-4 expressing cells, ligand binding flow cytometry | inhibition, % (about 7 µM as worked out from the volumes in the protocol) | actives 0.2% (n = 330,000) | AID 2557; in the data active = inhibition above about 50%
GRK2 inh = blocks RNA aptamer binding to human GRK2; P25098; bead flow cytometry, FAM-aptamer displacement from GRK2; inhibition of aptamer binding, % at 10 µM; actives 0.59% (n = 330,000); AID 488847;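 active = inhibition of aptamer binding above 40%, roughly 3 SD of noise, on plates passing a quality check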;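 also: median bead fluorescence of bound FAM aptamer so fluorescent compounds give negative values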
Target sequence (P25098 whole entry, looked up): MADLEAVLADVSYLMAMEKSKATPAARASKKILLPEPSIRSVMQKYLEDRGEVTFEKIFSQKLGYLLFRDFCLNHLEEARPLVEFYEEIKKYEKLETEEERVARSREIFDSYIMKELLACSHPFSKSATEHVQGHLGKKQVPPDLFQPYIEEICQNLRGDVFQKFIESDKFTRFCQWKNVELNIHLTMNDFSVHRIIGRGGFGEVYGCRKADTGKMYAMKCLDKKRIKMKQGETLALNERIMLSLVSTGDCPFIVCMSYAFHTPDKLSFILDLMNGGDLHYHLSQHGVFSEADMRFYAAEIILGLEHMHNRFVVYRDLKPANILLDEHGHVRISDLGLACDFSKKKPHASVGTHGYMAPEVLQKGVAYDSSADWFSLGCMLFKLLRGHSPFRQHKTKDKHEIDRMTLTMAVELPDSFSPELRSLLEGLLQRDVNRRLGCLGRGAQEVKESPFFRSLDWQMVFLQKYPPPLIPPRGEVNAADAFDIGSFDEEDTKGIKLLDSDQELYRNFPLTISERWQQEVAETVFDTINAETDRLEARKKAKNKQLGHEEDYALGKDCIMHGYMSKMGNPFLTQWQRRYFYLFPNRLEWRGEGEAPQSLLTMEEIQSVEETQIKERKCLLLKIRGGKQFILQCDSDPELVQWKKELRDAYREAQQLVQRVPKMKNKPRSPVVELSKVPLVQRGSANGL
JMJD2C inh = blocks human GASC-1 demethylase activity; GST-JMJD2C(1-420) H3K9me3 demethylation, DELFIA europium; inhibition, % at 2.35 µM; actives 0.069% (n = 330,000);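 active = more than half of a compound's replicate wells show inhibition beyond 50%, single wells judged on their own value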;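 also: signal counts dimethyl H3K9 product captured on neutravidin plate; 0% = median of DMSO wells and 100% = 0.3 times that DMSO median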
Lipid droplet = modulators of hepatic lipid droplet formation; actives 0.4% (n = 240,000); inhibition, % at 6.5 µM; AML12 mouse hepatocytes, oleate lipid droplets, BODIPY imaging;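 active = lipid droplet intensity inhibited by at least 50%, with more than 500 cells counted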
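Technique: fluorescence imaging, 20x objective, two fields per well / Assay system: AML12 hepatocytes (mouse) / Measure: % inhibition of lipid droplet signal / Doses: 6.5 µM single-point dosing / Incubation: overnight exposure / Reagent: 100 µM oleic acid challenge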
procasp3 activ = activates human procaspase-3; actives 0.11% (n = 330,000); activation, % at 8.5 µM; recombinant procaspase-3 D3A, Ac-DEVD-pNA absorbance 405 nm;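 active = activation above the mean of all tested compounds plus 3 SD, cut at about 21% in these data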;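 also: 0% = DMSO alone and 100% = DMSO wells spiked with extra 5 µM PC-3 D3A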
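material = Procaspase-3 D3A mutant | probe or stimulus = Ac-DEVD-pNA | compound = single dose, 8.5 µM nominal compound, 0.8% DMSO | timing = 1 h preincubation, 2 h reaction | measured by = 405 nm absorbance of p-nitroaniline, reads at 0 and 120 min | benchmarks = DMSO-only low control, 5 µM PC-3 D3A high control | repeats = singlicate, each compound tested once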
GRK2 CP1 = confirmation of human GRK2 inhibitors displacing RNA aptamer | shares compounds with GRK2 inh | actives 4% (n = 2,000) | aptamer displacement, % at 10 µM | bead-bound GRK2, FAM-aptamer displacement, flow cytometry | AID 504451;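 active = aptamer displacement above 40%, near three times the noise of non-fluorescent compounds, on plates passing quality checks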;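 also: negative values mostly reflect intrinsic compound fluorescence rather than true enhancement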
Aptamer quench SP = counter-screen for GRK2 aptamer inhibitors: fluorescent aptamer quenchers. 2,000 tested, under 10 active. fluorescence response (% of DMSO), % at 10 µM. Carboxyfluorescein RNA aptamer on beads, flow cytometry quenching; stronger effect = lower value. AID 504580. shares compounds with GRK2 inh;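 active = compounds that quench the bead-bound fluorescent RNA probe, cutting fluorescence to under half of the solvent control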;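 also: counterscreen run without GRK2 so only probe quenching by compound is measured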
* marks the source's active call; other numbers are inactive results.

What do the screens show for `OCC1CCCN(c2nc(CN3CCCCC3)nc3scc(-c4ccccc4)c23)C1` (stereo unspecified)?
proCasp7 act: 3; VLA-4 inh: -2; GRK2 inh: 0; JMJD2C inh: -3; Lipid droplet: -2; procasp3 activ: -1; GRK2 CP1: 0; Aptamer quench SP: 101

How did COCCCN1C(=O)C(=O)/C(=C(/O)c2ccc(S(=O)(=O)N3CCCCC3)cc2)C1c1ccc(O)cc1 (stereo unspecified) do in these assays?
proCasp7 act: -3; VLA-4 inh: -1; GRK2 inh: 0; JMJD2C inh: 1; Lipid droplet: 8; procasp3 activ: 2; GRK2 CP1: -4; Aptamer quench SP: 95

What do the screens show for `CC(=O)c1cn(CC(=O)Nc2ccccc2C)c2ccccc12`?
proCasp7 act: 1; VLA-4 inh: 13; GRK2 inh: 1; JMJD2C inh: 12; procasp3 activ: 13

Results for CCc1ccc(CNc2ccc3c(c2)ncn3C(C)(C)C)cc1 ?
proCasp7 act: -5; VLA-4 inh: 8; GRK2 inh: 0; JMJD2C inh: 20; Lipid droplet: -2; procasp3 activ: 0; GRK2 CP1: -6; Aptamer quench SP: 98

Results for COc1ccc([C@H]2Cc3cccc(O)c3C(=O)O2)cc1O ?
proCasp7 act: 5; VLA-4 inh: 0; GRK2 inh: 85*; JMJD2C inh: -1; procasp3 activ: 5; GRK2 CP1: -2; Aptamer quench SP: 104

What do the screens show for `COc1ccc(C(N)CCc2ccc(C)o2)cc1` (stereo unspecified)?
proCasp7 act: -9; VLA-4 inh: -19; GRK2 inh: 79*; JMJD2C inh: 10; procasp3 activ: -3; GRK2 CP1: -37; Aptamer quench SP: 111

Results for CC1CCc2c(sc(NC(=O)c3ccc(-c4ccccc4[N+](=O)[O-])o3)c2C#N)C1 (stereo unspecified) ?
proCasp7 act: -7; VLA-4 inh: -34; GRK2 inh: 73*; JMJD2C inh: 6; procasp3 activ: 6; GRK2 CP1: 3; Aptamer quench SP: 94

What do the screens show for `CC(=O)NC(Cc1cccc(C)c1)C(=O)NC1CCN(C(=O)NCc2ccccc2)CC1` (stereo unspecified)?
JMJD2C inh: -14; Lipid droplet: 18

How did CN(CC(=O)Nc1c(Cl)cccc1Cl)C(=O)CNC(=O)c1ccc2ccccc2c1 do in these assays?
proCasp7 act: 0; VLA-4 inh: 7; GRK2 inh: 0; JMJD2C inh: 0; procasp3 activ: 0

Results for COCCn1c(=O)[nH]c2cc(C(=O)Nc3ccc(OC)c(Cl)c3)ccc2c1=O ?
proCasp7 act: -3; VLA-4 inh: -14; GRK2 inh: 57*; JMJD2C inh: 7; Lipid droplet: -6; procasp3 activ: 8; GRK2 CP1: -1; Aptamer quench SP: 102

What do the screens show for `O=C(NCC(F)(F)F)c1ccc(S(=O)(=O)Nc2ccccc2N2CCCC2)cc1`?
proCasp7 act: -18; VLA-4 inh: -2; GRK2 inh: 89*; JMJD2C inh: 15; procasp3 activ: -1; GRK2 CP1: 21; Aptamer quench SP: 117

How did COc1ccc(CCNC(=O)c2coc3ccccc3c2=O)cc1 do in these assays?
proCasp7 act: 3; VLA-4 inh: 6; GRK2 inh: 4; JMJD2C inh: 113; Lipid droplet: -4; procasp3 activ: 8

How did Cc1occc1C(=O)NCc1cccc(CNC(=O)c2ccoc2C)c1 do in these assays?
proCasp7 act: 5; VLA-4 inh: 3; GRK2 inh: 47*; JMJD2C inh: 2; Lipid droplet: -10; procasp3 activ: 5; GRK2 CP1: 0; Aptamer quench SP: 98

How did CS(=O)(=O)c1ccc(Cl)c(NC(=O)C2CCCCN2S(=O)(=O)c2ccccc2)c1 (stereo unspecified) do in these assays?
proCasp7 act: 5; VLA-4 inh: 8; GRK2 inh: 0; JMJD2C inh: 0; procasp3 activ: 7

What do the screens show for `Cc1ccc(CN2CCN(CC(C)C)C(CCO)C2)s1` (stereo unspecified)?
proCasp7 act: 2; VLA-4 inh: -4; GRK2 inh: 97*; JMJD2C inh: 0; Lipid droplet: -3; procasp3 activ: -3; GRK2 CP1: -1; Aptamer quench SP: 98

What do the screens show for `Cc1ccc(-n2nnnc2SCc2ccc(C(=O)O)cc2)cc1C`?
proCasp7 act: 2; VLA-4 inh: 0; GRK2 inh: 0; JMJD2C inh: -1; Lipid droplet: 2; procasp3 activ: 8

How did CCOC(=O)c1c(C)c(-c2ccccc2)n(CC(=O)NCCCN(CC)CC)c1C do in these assays?
proCasp7 act: 4; VLA-4 inh: 4; GRK2 inh: 0; JMJD2C inh: -13; Lipid droplet: -28; procasp3 activ: 1

Results for CC(C)[C@H](NC(=O)[C@@H]1Cc2ccccc2CN1C(=O)OC(C)(C)C)C(=O)NC1CCCC1 ?
proCasp7 act: -7; VLA-4 inh: -5; GRK2 inh: 0; JMJD2C inh: inconclusive; Lipid droplet: -2; procasp3 activ: 1

What do the screens show for `O=C(N/N=C/c1c(O)ccc2ccccc12)c1cccnc1`?
proCasp7 act: -34; VLA-4 inh: -22; GRK2 inh: 0; JMJD2C inh: 0; Lipid droplet: -4; procasp3 activ: -12

What do the screens show for `O=C(CCCn1c(=S)[nH]c2ccsc2c1=O)NCCc1ccccc1`?
proCasp7 act: -3; VLA-4 inh: 7; GRK2 inh: 3; JMJD2C inh: -3; Lipid droplet: 10; procasp3 activ: -1

What do the screens show for `COc1cccc(NC(=O)c2cccs2)c1`?
proCasp7 act: 0; VLA-4 inh: 3; GRK2 inh: 2; JMJD2C inh: 1; Lipid droplet: -16; procasp3 activ: -2

What do the screens show for `COc1ccccc1-c1nc(SCC(=O)N(C)c2ccccc2)c2c(=O)n(C)c(=O)n(C)c2n1`?
proCasp7 act: 10; VLA-4 inh: -11; GRK2 inh: 1; JMJD2C inh: 7; Lipid droplet: 7; procasp3 activ: -2

Results for CCO[C@H]1OC(C(=O)NC2CC2)=C[C@@H](c2c[nH]c3ccccc23)[C@@H]1CCCO ?
proCasp7 act: 7; VLA-4 inh: 6; GRK2 inh: 1; JMJD2C inh: -14; procasp3 activ: 2

How did COC(=O)c1cc(Cl)nc2ccccc12 do in these assays?
proCasp7 act: 15; VLA-4 inh: -7; GRK2 inh: 87*; JMJD2C inh: -4; Lipid droplet: 2; procasp3 activ: 2; GRK2 CP1: 3; Aptamer quench SP: 95
